Experiment [1] concerns the target T1, cGMP-specific 3',5'-cyclic phosphodiesterase (Homo sapiens, UniProt O76074). Briefly: Inhibition of human recombinant PDE5 at 10 uM after 30 mins by fluorescence polarization assay. (Fluorescence polarisation rises when a labelled molecule tumbles more slowly, as on binding a larger partner.)
For experiment [2], the system named is MDA-MB-231. In words: Growth inhibition of human MDA-MB-231 cells at 10 uM after 72 hrs by luminescence assay. It counts as functional. As to conditions: MDA-MB-231, 72 h.
The target of experiment [3] is T1, cGMP-specific 3',5'-cyclic phosphodiesterase. In words: Inhibition of human recombinant PDE5 after 30 mins by fluorescence polarization assay. Summed up: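 Recombinant human PDE5A at 12.5 units/mL was preincubated 30 min with compound or vehicle. Then 50 nM TAMRA-cGMP was added and the mix incubated 1.5 h at 30 °C. IMAP binding reagent was added for 30 min at 30 °C and fluorescence polarization read. IC50 came from a 10-concentration series in quadruplicate, fitted to a four-parameter logistic.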

Experiment [4] relates to MDA-MB-231. In words: Growth inhibition of human MDA-MB-231 cells after 72 hrs by luminescence assay. The experiment is classed as functional, cell-based. The settings on record: MDA-MB-231, 72 h. In outline:
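MDA-MB-231 cells grown in RPMI 1640 with 5% FBS, 2 mM glutamine and antibiotics at 37 °C, 5% CO2. Cells were harvested at 70–90% confluence, used only if viability >95%, and seeded at 5000 cells/well. Dosing followed 18–24 h later, with final DMSO 0.1%. Viability was read after 72 h by CellTiter-Glo luminescence. IC50 came from eight concentrations in quadruplicate, fitted to a four-parameter logistic.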

In general, inhibition refers to the percentage by which the read-out fell short of the control. `COC(=O)[C@H]1Cc2c([nH]c3ccccc23)[C@@H](c2ccc(Cl)c(Cl)c2)N1C(=O)CCl`: in experiment [1], the inhibition was 40%.
Usually IC50 stands for the point on the concentration scale where inhibition reaches its midpoint. As to `CCN1C(=O)[C@@H]2Cc3c([nH]c4ccccc34)[C@@H](c3ccc(Cl)c(Cl)c3)N2C1=O`, the inhibition at 10 µM in experiment [2] was determined as 18%. Further, the inhibition in experiment [1] came to 90%. In addition, the IC50 in experiment [3] worked out at 300 nM.
In experiment [2], `CC(C)(C)N1C(=O)[C@@H]2Cc3c([nH]c4ccccc34)[C@H](c3ccc(Cl)cc3Cl)N2C1=O` showed an inhibition at 10 µM of 22%. Moreover, the inhibition in experiment [1] was 75%. The half-maximal inhibitory concentration (IC50) in experiment [3] came out at 4140 nM.
`CCN1C(=O)[C@@H]2Cc3c([nH]c4ccccc34)[C@H](c3c(Cl)cccc3Cl)N2C1=O` registered an inhibition at 10 µM in experiment [2] of 52%. The inhibition in experiment [1] stood at 37%.
In turn, `CCN1C(=O)[C@H]2Cc3c([nH]c4ccccc34)[C@@H](c3c(Cl)cccc3Cl)N2C1=O` registered an inhibition at 10 µM in experiment [2] of 55%. Also, the inhibition in experiment [1] came to 18%.
`CN1CC(=O)N2[C@H](c3ccc(Cl)cc3Cl)c3[nH]c4ccccc4c3C[C@@H]2C1=O`: the inhibition at 10 µM in experiment [2] was 10%. Also, the inhibition in experiment [1] is 95%. Also, the IC50 in experiment [3] came out at 50 nM.
For `CCN1CC(=O)N2[C@@H](c3ccc(Cl)cc3Cl)c3[nH]c4ccccc4c3C[C@H]2C1=O` the same measures were 52%, 85% and 990 nM.
`CCN1CC(=O)N2[C@H](c3ccc(Cl)c(Cl)c3)c3[nH]c4ccccc4c3C[C@@H]2C1=O` showed an inhibition at 10 µM in experiment [2] of 30%. Besides, the inhibition in experiment [1] came out at 80%. Also, in experiment [3], the IC50 turned out to be 1340 nM.
On to `COC(=O)[C@H]1Cc2c([nH]c3ccccc23)[C@@H](c2c(Cl)cccc2Cl)N1C(=O)CCl`, for which, in experiment [2], the inhibition at 10 µM was 15%. The inhibition in experiment [1] was 27%.
In experiment [2], `CC(C)(C)N1C(=O)[C@H]2Cc3c([nH]c4ccccc34)[C@H](c3ccc(Cl)c(Cl)c3)N2C1=O` had an inhibition at 10 µM of 58%. The inhibition in experiment [1] came to 65%. Moreover, the IC50 in experiment [3] is 6380 nM.
On to `CCN1C(=O)[C@H]2Cc3c([nH]c4ccccc34)[C@H](c3ccc(Cl)cc3Cl)N2C1=O`, for which, in experiment [2], testing at 10 µM gave an inhibition of 54%. Moreover, the inhibition in experiment [1] is 90%. The IC50 in experiment [3] was 90 nM.
As to `CC(C)(C)N1CC(=O)N2[C@H](c3ccc(Cl)cc3Cl)c3[nH]c4ccccc4c3C[C@@H]2C1=O`, in experiment [2], the inhibition at 10 µM was determined as 15%. For the same compound, in experiment [1], the inhibition was 94%. Also, the IC50 in experiment [3] was 190 nM.
Consider `COC(=O)[C@@H]1Cc2c([nH]c3ccccc23)[C@@H](c2ccc(Cl)c(Cl)c2)N1`, for which the inhibition at 10 µM in experiment [2] was 48%. In addition, the inhibition in experiment [1] worked out at 24%.
`COC(=O)[C@@H]1Cc2c([nH]c3ccccc23)[C@H](c2ccc(Cl)cc2Cl)N1C(=O)CCl` registered an inhibition at 10 µM in experiment [2] of 55%. Moreover, in experiment [1], the inhibition is 99%. Further, the IC50 in experiment [3] worked out at 380 nM.
Compound `CCN1CC(=O)N2[C@H](c3c(Cl)cccc3Cl)c3[nH]c4ccccc4c3C[C@@H]2C1=O` returned an inhibition at 10 µM in experiment [2] of 31%. Also, in experiment [1], the inhibition was 40%.
`CC(C)(C)N1CC(=O)N2[C@H](c3ccc(Cl)c(Cl)c3)c3[nH]c4ccccc4c3C[C@H]2C1=O`: in experiment [2], the inhibition at 10 µM turned out to be 50%. In experiment [1], the inhibition amounted to 85%. Also, the IC50 in experiment [3] was 1270 nM.
For `COC(=O)[C@@H]1Cc2c([nH]c3ccccc23)[C@H](c2ccc(Cl)cc2Cl)N1`, the inhibition at 10 µM in experiment [2] was 50%. Moreover, the inhibition in experiment [1] amounted to 55%.
The compound `COC(=O)[C@@H]1Cc2c([nH]c3ccccc23)[C@@H](c2ccc(Cl)c(Cl)c2)N1C(=O)CCl` gave an inhibition at 10 µM in experiment [2] of 55%. Further, the inhibition in experiment [1] stood at 40%.
For `CC(C)(C)N1C(=O)[C@@H]2Cc3c([nH]c4ccccc34)[C@@H](c3ccc(Cl)c(Cl)c3)N2C1=O`, in experiment [2], the inhibition at 10 µM came out at 60%. Further, the inhibition in experiment [1] came out at 88%. For the same compound, the IC50 in experiment [3] was 12 nM.
Turning to `COC(=O)[C@H]1Cc2c([nH]c3ccccc23)[C@@H](c2ccc(Cl)cc2Cl)N1`, the inhibition at 10 µM in experiment [2] was 29%. Further, the inhibition in experiment [1] was determined as 65%. Further, the IC50 in experiment [3] stood at 7200 nM.
In the case of `CC(C)(C)N1CC(=O)N2[C@H](c3ccc(Cl)c(Cl)c3)c3[nH]c4ccccc4c3C[C@@H]2C1=O`, the inhibition at 10 µM in experiment [2] stood at 36%. Moreover, the inhibition in experiment [1] worked out at 35%.
`CCN1C(=O)[C@H]2Cc3c([nH]c4ccccc34)[C@@H](c3ccc(Cl)c(Cl)c3)N2C1=O` gave an inhibition at 10 µM in experiment [2] of 50%. In experiment [1], the inhibition turned out to be 95%. Moreover, the IC50 in experiment [3] stood at 150 nM.
Take `COC(=O)[C@H]1Cc2c([nH]c3ccccc23)[C@H](c2ccc(Cl)c(Cl)c2)N1C(=O)CCl`: 10 µM produced 50% inhibition in experiment [2]. Also, in experiment [1], the inhibition was 30%.
On to `CCN1CC(=O)N2[C@@H](c3ccc(Cl)c(Cl)c3)c3[nH]c4ccccc4c3C[C@H]2C1=O`, for which, in experiment [2], the inhibition at 10 µM came out at 35%. Besides, in experiment [1], the inhibition came out at 67%. Besides, the IC50 in experiment [3] came to 3300 nM.
For the compound `CC(C)(C)N1CC(=O)N2[C@H](c3ccc(Cl)cc3Cl)c3[nH]c4ccccc4c3C[C@H]2C1=O`, in experiment [2], 10 µM produced 30% inhibition. Besides, the IC50 in experiment [3] came out at 260 nM.
Turning to `CC(C)(C)N1CC(=O)N2[C@@H](c3c(Cl)cccc3Cl)c3[nH]c4ccccc4c3C[C@H]2C1=O`, in experiment [2], testing at 10 µM gave an inhibition of 20%. Besides, the inhibition in experiment [1] turned out to be 21%.
`COC(=O)[C@@H]1Cc2c([nH]c3ccccc23)[C@@H](c2ccc(Cl)cc2Cl)N1` showed an inhibition at 10 µM in experiment [2] of 28%. Further, the inhibition in experiment [1] is 82%. The IC50 in experiment [3] turned out to be 570 nM.
Turning to `CC(C)(C)N1C(=O)[C@@H]2Cc3c([nH]c4ccccc34)[C@H](c3c(Cl)cccc3Cl)N2C1=O`, in experiment [2], the inhibition at 10 µM is 15%. Moreover, the inhibition in experiment [1] came out at 25%.
In experiment [2], `CC(C)(C)N1CC(=O)N2[C@@H](c3ccc(Cl)c(Cl)c3)c3[nH]c4ccccc4c3C[C@H]2C1=O` yielded an inhibition at 10 µM of 58%. Further, in experiment [1], the inhibition came to 35%.
In turn, `CC(C)(C)N1CC(=O)N2[C@H](c3c(Cl)cccc3Cl)c3[nH]c4ccccc4c3C[C@@H]2C1=O` displayed an inhibition at 10 µM in experiment [2] of 16%. In addition, the inhibition in experiment [1] was found to be 21%.
For `CCN1CC(=O)N2[C@@H](c3ccc(Cl)c(Cl)c3)c3[nH]c4ccccc4c3C[C@@H]2C1=O`, 10 µM produced 44% inhibition in experiment [2]. Besides, the inhibition in experiment [1] is 45%.
In experiment [2], `CCN1CC(=O)N2[C@@H](c3c(Cl)cccc3Cl)c3[nH]c4ccccc4c3C[C@H]2C1=O` displayed an inhibition at 10 µM of 24%. The inhibition in experiment [1] stood at 28%.
In experiment [2], `CCN1C(=O)[C@@H]2Cc3c([nH]c4ccccc34)[C@H](c3ccc(Cl)cc3Cl)N2C1=O` showed an inhibition at 10 µM of 29%. Also, the inhibition in experiment [1] worked out at 85%. Also, the IC50 in experiment [3] amounted to 850 nM.
In experiment [2], `CC(C)(C)N1C(=O)[C@H]2Cc3c([nH]c4ccccc34)[C@@H](c3c(Cl)cccc3Cl)N2C1=O` showed an inhibition at 10 µM of 38%. Moreover, the inhibition in experiment [1] amounted to 52%.
`CCCCN1CC(=O)N2[C@H](c3ccc(Cl)cc3Cl)c3[nH]c4ccccc4c3C[C@H]2C1=O` came in with an inhibition at 10 µM in experiment [2] of 42%. In addition, in experiment [1], the inhibition worked out at 89%. For the same compound, the IC50 in experiment [3] came out at 290 nM.
For `CN1CC(=O)N2[C@H](c3ccc(Cl)cc3Cl)c3[nH]c4ccccc4c3C[C@H]2C1=O` the same measures were 23%, 95% and 50 nM.
For `CCN1CC(=O)N2[C@H](c3ccc(Cl)c(Cl)c3)c3[nH]c4ccccc4c3C[C@H]2C1=O`, at 10 µM the inhibition in experiment [2] was 50%. Also, in experiment [1], the inhibition came to 78%. Further, in experiment [3], the IC50 is 2040 nM.
For `COC(=O)[C@H]1Cc2c([nH]c3ccccc23)[C@@H](c2c(Cl)cccc2Cl)N1`, in experiment [1], the inhibition stood at 25%.
`COC(=O)[C@H]1Cc2c([nH]c3ccccc23)[C@H](c2ccc(Cl)cc2Cl)N1C(=O)CCl` came in with an IC50 in experiment [4] of 70 nM. Moreover, the inhibition in experiment [1] was 25%.
The compound `CC(C)(C)N1CC(=O)N2[C@@H](c3ccc(Cl)c(Cl)c3)c3[nH]c4ccccc4c3C[C@@H]2C1=O` yielded an inhibition at 10 µM in experiment [2] of 40%. Moreover, in experiment [1], the inhibition worked out at 30%.
Turning to `COC(=O)[C@H]1Cc2c([nH]c3ccccc23)[C@@H](c2ccc(Cl)c(Cl)c2)N1`, the inhibition at 10 µM in experiment [2] came out at 43%. The inhibition in experiment [1] amounted to 78%. Also, in experiment [3], the half-inhibitory concentration (IC50) amounted to 1610 nM.
The compound `CCN1CC(=O)N2[C@H](c3ccc(Cl)cc3Cl)c3[nH]c4ccccc4c3C[C@H]2C1=O` returned an inhibition at 10 µM in experiment [2] of 20%. In addition, in experiment [1], the inhibition is 95%. In experiment [3], the IC50 came to 10 nM.
For `COC(=O)[C@@H]1Cc2c([nH]c3ccccc23)[C@H](c2c(Cl)cccc2Cl)N1C(=O)CCl` the same measures were 30%, 67% and 730 nM.
In turn, `COC(=O)[C@@H]1Cc2c([nH]c3ccccc23)[C@H](c2c(Cl)cccc2Cl)N1` gave an inhibition at 10 µM in experiment [2] of 52%. For the same compound, the inhibition in experiment [1] was determined as 15%.
Take `CCN1C(=O)[C@H]2Cc3c([nH]c4ccccc34)[C@H](c3ccc(Cl)c(Cl)c3)N2C1=O`: the concentration for half-maximal inhibition (IC50) in experiment [3] is 2860 nM.
In experiment [2], `COC(=O)[C@@H]1Cc2c([nH]c3ccccc23)[C@H](c2ccc(Cl)c(Cl)c2)N1C(=O)CCl` came in with an inhibition at 10 µM of 43%. Moreover, the inhibition in experiment [1] came out at 20%.
Compound `CCCCN1CC(=O)N2[C@H](c3ccc(Cl)cc3Cl)c3[nH]c4ccccc4c3C[C@@H]2C1=O` gave an inhibition at 10 µM in experiment [2] of 45%. In addition, the inhibition in experiment [1] was found to be 95%. Further, in experiment [3], the IC50 came to 270 nM.

Values taken from ChEMBL document CHEMBL1649422, “Synthesis and molecular modeling of novel tetrahydro-β-carboline derivatives with phosphodiesterase 5 inhibitory and anticancer properties” (J Med Chem, 2011).
